We go through 22 compounds from PubChem BioAssay.

The nature of assay [1]: S. cerevisiae growth inhibition in permissive medium (OD615), pilot counter-assay for S. cerevisiae lifespan shortening project, permissive growth control (AID 705). To be noted: OD615, 24 h, at 10 µM, active compounds read high. The method in brief: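 System: Engineered DeaD yeast | Buffer or medium: SC raffinose/galactose permissive medium | Doses: 10 µM single dose, 0.25% DMSO | Times: 24 h exposure, 30 °C | Measured by: OD615 turbidity read | Read-out: Yeast growth inhibition indicated by reduced 24 h OD615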

Assay [2] can be described thus: S. cerevisiae growth inhibition in restrictive medium, OD615, pilot screen, restrictive growth control, yeast lifespan reduction project (AID 706;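 active means growth inhibition above a set limit, 3 SD over mean compound inhibition, in both replicates, cut at about 43% in these data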;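 further: modified DeaD lifespan yeast strain shifted to restrictive glucose medium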). To be noted: OD615, 48 h, at 10 µM, active compounds read high. The method in brief: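 Assay system: engineered S. cerevisiae DeaD strain; Buffer or medium: CSMM-D glucose medium; Dosing: 10 µM compound, 0.25% DMSO; Times: cell pre-growth 4 h, compound exposure 48 h, 30 °C; Detection: absorbance (optical density) measured at 615 nm.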

Assay [3] is described as follows: doxorubicin toxicity protection in MRP-1 cells – H69AR cells, CellTiter-Glo, duplicate, MRP-1 activator project, pilot screen (AID 807;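 active means viability increase at or above a cutoff of the median across tested compounds plus 3 SD, cut at about 8.5% in these data, passing the limit was not always enough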;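 further: compound pretreatment 18-22 h then 72 h combined with doxorubicin; 0% = doxorubicin alone and 100% = vehicle without doxorubicin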). To be noted: H69AR viability with doxorubicin, CellTiter-Glo luminescence; at 10 µM; active compounds read high. (ATP-based viability assays read luminescence as a measure of living cells.)
Assay [4] is described as follows: viability of HCT116 without oncogenic beta-catenin – human colon tumor cells, pilot screen (AID 823;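 active means cell viability at or below a set limit in both duplicate runs, the limit being the all-compound median minus 4 SD, cut at about 23% in these data, passing the limit was not always enough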;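 further: 0% = wells killed by 20 µM Hyamine and 100% = untreated DMSO cell wells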). To be noted: HCT116 beta-catenin knockout viability, CellTiter-Glo, 60 h; at 10 µM; active compounds read low.
The nature of assay [5]: RAM pathway blockade in budding yeast – dse1pr::URA3 reporter, 5-FOA selection, pilot screen (AID 869;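 active means inhibition over a set limit, the all-compound mean plus 3 SD, in both replicate runs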;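 further: 0% = DMSO wells with no growth and 100% = 10 µM 1-NA-PP1 with full growth; RAM network block rescues cells from 5-FOA so hits raise OD615 growth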). To be noted: S. cerevisiae dse1pr::URA3 5-FOA growth, OD615, 2 d; at 10 µM; active compounds read high; strain carries analog-sensitive mutant Cbk1 kinase.
Assay [6] can be described thus: viability of PTEN-null HCT116 cells – cell-based, HCT116 clonal line, CellTiter-Glo, pilot screen (AID 824;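 active means viability at or below 27.92% in each of two runs, the all-compound median minus 4 SD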;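 further: 0% = 20 µM Hyamine control and 100% = vehicle cell control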). To be noted: HCT116 PTEN-deleted viability, 60 h, at 10 µM, active compounds read low.

A number with no mark means an inactive call. Results filed as inconclusive are left out. Calls of active or inactive are those of the source.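 How the source made its calls, unless noted: active means growth inhibition above 25% in both replicates, a cutoff set 3 SD above the mean; inconclusive means above 25% in only one replicate; inactive means the rest.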

Regarding `Cc1ccc(-c2nc3cnccn3c2Nc2ccc3c(c2)OCCO3)o1`, the figures for the growth inhibition in assay [1] and in assay [2] were -11.4% and -5.81%, respectively. Also, in assay [3], the viability increase was -5.2%. Besides, the viability in assay [4] is 92.4%. For the same compound, the inhibition in assay [5] is 1.19%.
Consider `C1=C(c2ccccc2)CCN(c2nc3ccccc3n3cnnc23)C1`, for which the growth inhibition is -7.88% in assay [1] and 11.2% in assay [2]. In assay [3], the viability increase is -3.98%. The viability in assay [4] is 90.4%; in assay [6] it was 86.8%. In addition, in assay [5], the inhibition was 0.34%.
For the compound `CN(C)c1ccc(-c2noc(C3CCN(S(=O)(=O)c4cccc(Cl)c4)CC3)n2)cc1`, the growth inhibition is -5.86% in assay [1] and -11.7% in assay [2]. In assay [3], the viability increase is 3.01%. Besides, the results for the viability in assay [4] and in assay [6] were 82.5% and 94.2%, respectively. Further, the inhibition in assay [5] was 2.6%.
Regarding `C(=C\c1ccccc1)/CN1CCN(c2ncnc3c2oc2ccccc23)CC1`, the growth inhibition in assay [1] was -2.64%; in assay [2] it was -6.73%. Also, the viability increase in assay [3] is -3.8%. Also, the inhibition in assay [5] is 1.36%.
As for `C=CCn1c(SCc2cc(=O)n3ccsc3n2)nc2scc(C3CC3)c2c1=O`, the growth inhibition in assay [1] was -3.27%; in assay [2] it was -5.57%. The viability increase in assay [3] was -3.7%. For the same compound, the viability in assay [6] is 91.8%. For the same compound, the inhibition in assay [5] was 2.79%.
For `CCCCN(C)CCCNC(=O)Cn1c(=O)sc2ccccc21`, in that order: -8.58%, -10.9%, -3.13%, 97.5% and 1.33%.
For `Cc1c(C(=O)NCc2cccs2)oc2ccc(S(=O)(=O)N3CCOCC3)cc12`, the growth inhibition was -0.625% in assay [1] and -4.37% in assay [2]. Also, in assay [3], the viability increase was -4.32%. Besides, the viability in assay [4] was 79.6%. Moreover, the inhibition in assay [5] was 0.46%.
As to `CSc1nc(NCCOCCO)c2sc3nc(-c4ccco4)c4c(c3c2n1)CCC4`, the growth inhibition in assay [1] is -7.22%; in assay [2], 0.84%. In addition, the viability increase in assay [3] is -4.7%. The viability in assay [4] was 81.3%. Further, the inhibition in assay [5] is 1.51%.
As to `COC(=O)c1ccc2c(c1)N(Cc1ccccc1F)C(=O)c1ccccc1S2=O` (stereo unspecified), the growth inhibition in assay [1] was -13.9%; in assay [2], -2.4%. Also, the viability increase in assay [3] is -4.03%. Moreover, the viability was 75.9% in assay [4] and 74% in assay [6]. Moreover, in assay [5], the inhibition was 1.02%.
On to `NC/C(=N\O)c1ccc(Cl)cc1Cl`, for which the growth inhibition in assay [1] was -6.44%; in assay [2], -12.5%. Besides, in assay [3], the viability increase was 2.52%. The viability is 97.7% in assay [4] and 94.1% in assay [6]. Moreover, the inhibition in assay [5] is 1.2%.
On to `CCOC(=O)c1ccc(NC(=O)c2ccc(C)c(S(=O)(=O)N3CCOCC3)c2)cc1`, for which the figures for the growth inhibition in assay [1] and in assay [2] were -7.03% and -5.64%, respectively. The viability increase in assay [3] was -3.41%. For the same compound, in assay [4], the viability is 12.8% (active). The inhibition in assay [5] is 0.87%.
In the case of `COC(=O)c1c(-c2ccc(F)cc2)csc1NC(=O)c1ccco1`, the values for the growth inhibition in assay [1] and in assay [2] were -27.6% and 0.595%, respectively. Besides, the viability increase in assay [3] was 1.29%. Further, in assay [4], the viability was 78.5%. For the same compound, in assay [5], the inhibition is 1.12%.
Consider `COc1ccc(-c2nc(CS(=O)CC(=O)NCc3ccc4c(c3)OCO4)c(C)o2)cc1` (stereo unspecified), for which the growth inhibition in assay [1] was 4.12%; in assay [2], 14.1%. For the same compound, the viability increase in assay [3] was -1.69%. Further, the viability is 94.7% in assay [4] and 91.1% in assay [6]. Further, in assay [5], the inhibition was 2.02%.
As to `CCN(CC)S(=O)(=O)c1cc(-c2nnc(-c3ccc(Br)cc3)o2)ccc1Cl`, the growth inhibition in assay [1] was -10.3%; in assay [2] it was -14.6%. For the same compound, the viability increase in assay [3] is 1.36%. In addition, the viability in assay [6] was 41.7%. Besides, the inhibition in assay [5] was 2.41%.
As to `COc1ccc(OC)c(-c2cc(C(=O)N3CCN(c4ccccc4)CC3)no2)c1`, the growth inhibition is -11.8% in assay [1] and 20.3% in assay [2]. Moreover, the viability increase in assay [3] is -2.36%. For the same compound, the viability in assay [4] is 96.9%; in assay [6], 88.8%. Besides, the inhibition in assay [5] was 1.72%.
With `COC(=O)CNc1c(-c2ccccn2)nc2ccc(Br)cn12`, the growth inhibition in assay [1] was -20.4%; in assay [2], 10.8%. For the same compound, the viability increase in assay [3] is -2.57%. Moreover, in assay [4], the viability was 89.2%. For the same compound, in assay [5], the inhibition was 0.175%.
In the case of `C=C(C)Cn1c(SCC(=O)O)nnc1-c1ccc(C(C)(C)C)cc1`, the growth inhibition in assay [1] is -15.7%; in assay [2] it was -4.97%. For the same compound, the viability increase in assay [3] was 0.28%. Besides, the viability in assay [6] was 101%. The inhibition in assay [5] is 1%.
Turning to `N#CCSc1n[nH]c2nc3c(c(=O)n12)C1(CCCC1)Cc1ccccc1-3`, the growth inhibition in assay [1] is -1.95%; in assay [2], 28%. The viability increase in assay [3] was 4.21%. In addition, the viability in assay [4] was 102%. Also, the inhibition in assay [5] is 2.08%.
For `COc1cc2[nH]c(=O)n(Cc3ccc(C(=O)NCC4CCCO4)cc3)c(=O)c2cc1OC` (stereo unspecified), in that order: -14.9%, -17.9%, -3.55%, 90.2% and 3.56%.
Regarding `CCC1(C)Cc2ccccc2-c2nc3n(c(=O)c21)CCCCC3` (stereo unspecified), the growth inhibition is -8.71% in assay [1] and -14.2% in assay [2]. Also, the viability increase in assay [3] was -1.36%. For the same compound, in assay [4], the viability is 88.1%. In addition, the inhibition in assay [5] was 4.02%.
Consider `CCCOC(=O)c1ccc(NC(=O)CCC(=O)OCC)cc1`, for which the growth inhibition was -2.93% in assay [1] and 0.845% in assay [2]. Moreover, in assay [3], the viability increase was -0.37%. In addition, the viability in assay [4] is 98.8%; in assay [6] it was 98.6%. In assay [5], the inhibition is 2.24%.
In the case of `Cc1c(/C=N/n2cnnc2)c2ccccc2n1CCOc1ccc(Cl)cc1`, the growth inhibition was 3.74% in assay [1] and 17.6% in assay [2]. Further, in assay [3], the viability increase was -4.25%. Besides, the viability in assay [6] is 90%. Also, the inhibition in assay [5] was 4.12%.

By viability is commonly meant a read-out of living cells in per cent, often relative to untreated cells. A word on the inhibition: it is the percentage by which the read-out fell short of the control.
